Assay results: ChEMBL document CHEMBL3856239, “Synthesis and Antiobesity Properties of 6-(4-Chlorophenyl)-3-(4-((3,3-difluoro-1-hydroxycyclobutyl)methoxy)-3-methoxyphenyl)thieno[3,2-d]pyrimidin-4(3H)-one (BMS-814580): A Highly Efficacious Melanin Concentrating Hormone Receptor 1 (MCHR1) Inhibitor” (J Med Chem, 2016)

Legend:
Cytochrome P450 2D6 = Cytochrome P450 2D6 (Homo sapiens, UniProt P10635); assay: Inhibition of CYP2D6 (unknown origin); format: ADME
Rattus norvegicus = assay: Antiobesity activity in pair-fed DIO Sprague-Dawley rat model assessed as reduction in body weight at 1 mg/kg, po qd for 28 days relative to vehicle control; format: functional; design: scale not given: the % may be the effect or the level left
Procedure, shortened: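 Obese male SD rats on diet-induced obesity, 8/group, dosed orally once daily for 28 days with phosphate prodrug (0.03–3 mg/kg parent) in 14% propylene glycol/1% Tween/85% water; rimonabant 10 mg/kg control; pair-fed groups matched to 1 and 3 mg/kg intake; body weight and food measured daily, % change versus vehicle.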

[1] = Clearance rat at 1 mg/kg, iv; format: ADME, organism-based; conditions: in vivo
Procedure, shortened: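 Rats, dogs and cynomolgus monkeys, n = 3: parent 1 mg/kg i.v. in PEG400:DMAC:water (70:5:25), or phosphate prodrug 10 mg/kg oral in Methocel:Tween80:water (0.5:0.1:99.4); plasma parent compound, Cmax, Tmax, AUC0-∞, half-life, clearance, Vss and bioavailability derived.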

Cytochrome P450 1A2 = biological target: T1, Cytochrome P450 1A2 (Homo sapiens, UniProt P05177); assay: Inhibition of CYP1A2 (unknown origin); format: ADME
T1 sequence (P05177 whole entry): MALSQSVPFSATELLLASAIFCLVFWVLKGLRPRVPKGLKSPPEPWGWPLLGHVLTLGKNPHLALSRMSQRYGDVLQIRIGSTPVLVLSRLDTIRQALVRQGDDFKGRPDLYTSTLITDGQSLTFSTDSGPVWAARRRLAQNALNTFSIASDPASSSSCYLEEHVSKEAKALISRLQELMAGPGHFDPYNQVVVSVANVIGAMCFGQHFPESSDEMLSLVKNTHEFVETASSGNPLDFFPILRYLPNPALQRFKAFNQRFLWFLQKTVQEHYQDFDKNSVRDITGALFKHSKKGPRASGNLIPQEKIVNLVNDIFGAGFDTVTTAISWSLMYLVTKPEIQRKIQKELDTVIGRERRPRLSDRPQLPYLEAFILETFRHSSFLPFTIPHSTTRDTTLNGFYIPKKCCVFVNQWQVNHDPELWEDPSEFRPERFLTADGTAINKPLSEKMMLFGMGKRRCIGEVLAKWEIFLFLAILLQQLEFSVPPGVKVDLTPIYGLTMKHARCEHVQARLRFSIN
Procedure, shortened: (§1)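 CYP1A2, 2C8, 2C9, 2C19, 2D6 and 3A4 tested for inhibition, with 40 µM as the top tested limit.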

Cytochrome P450 2C19 = Cytochrome P450 2C19 (Homo sapiens, UniProt P33261); assay: Inhibition of CYP2C19 (unknown origin); format: ADME; procedure, shortened: as §1
Sequence of Cytochrome P450 2C19 (P33261 whole entry): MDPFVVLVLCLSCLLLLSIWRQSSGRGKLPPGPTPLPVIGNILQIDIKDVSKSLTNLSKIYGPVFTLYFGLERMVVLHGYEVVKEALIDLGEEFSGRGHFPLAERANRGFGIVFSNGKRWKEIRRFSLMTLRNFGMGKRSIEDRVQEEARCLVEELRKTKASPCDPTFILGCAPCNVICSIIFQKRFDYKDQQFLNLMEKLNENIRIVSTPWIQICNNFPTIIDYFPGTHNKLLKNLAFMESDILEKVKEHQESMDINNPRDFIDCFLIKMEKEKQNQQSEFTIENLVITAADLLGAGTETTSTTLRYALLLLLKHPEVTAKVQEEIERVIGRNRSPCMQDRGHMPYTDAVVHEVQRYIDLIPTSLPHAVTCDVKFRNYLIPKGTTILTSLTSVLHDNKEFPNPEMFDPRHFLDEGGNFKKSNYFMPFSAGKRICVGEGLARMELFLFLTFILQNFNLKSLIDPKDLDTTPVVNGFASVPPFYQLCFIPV

[2] = Volume of distribution at steady state in cynomolgus monkey at 1 mg/kg, iv; format: ADME, organism-based, Macaca fascicularis; conditions: in vivo, read-out: Vdss
Procedure, shortened: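 Full PK in rat, dog and cynomolgus monkey. Oral arm: phosphate prodrug at 10 mg/kg parent-equivalent in Methocel:Tween80:water (0.5:0.1:99.4). Intravenous arm: parent at 1 mg/kg in PEG400:DMAC:water (70:5:25). n = 3 per species; individual Tmax values reported for dog and monkey.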

Cytochrome P450 2C9 = Cytochrome P450 2C9 (Homo sapiens, UniProt P11712); assay: Inhibition of CYP2C9 (unknown origin); format: ADME; procedure, shortened: as §1
Sequence of Cytochrome P450 2C9 (P11712 whole entry): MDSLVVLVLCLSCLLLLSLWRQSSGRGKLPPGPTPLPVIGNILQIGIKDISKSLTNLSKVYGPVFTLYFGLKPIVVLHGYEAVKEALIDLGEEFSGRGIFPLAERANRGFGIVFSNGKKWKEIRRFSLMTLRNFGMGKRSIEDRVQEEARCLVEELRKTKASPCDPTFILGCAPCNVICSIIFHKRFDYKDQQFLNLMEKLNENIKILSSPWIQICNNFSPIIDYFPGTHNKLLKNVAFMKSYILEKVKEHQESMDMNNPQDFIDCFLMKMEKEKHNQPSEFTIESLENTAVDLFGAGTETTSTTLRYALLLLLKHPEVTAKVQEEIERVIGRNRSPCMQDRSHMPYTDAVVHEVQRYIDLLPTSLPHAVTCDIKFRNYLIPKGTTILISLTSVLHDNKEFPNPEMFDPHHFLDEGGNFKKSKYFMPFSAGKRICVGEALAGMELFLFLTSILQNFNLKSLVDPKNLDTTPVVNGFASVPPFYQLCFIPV

[3] = biological target: Melanin-concentrating hormone receptor 1 (Homo sapiens, UniProt Q99705); assay: Antagonist activity at human MCHR1 expressed in HEK293 cells assessed as inhibition of MCH-stimulated calcium flux measured after 15 mins by FLIPR assay; format: functional, cell-based
Sequence of Melanin-concentrating hormone receptor 1 (Q99705 whole entry): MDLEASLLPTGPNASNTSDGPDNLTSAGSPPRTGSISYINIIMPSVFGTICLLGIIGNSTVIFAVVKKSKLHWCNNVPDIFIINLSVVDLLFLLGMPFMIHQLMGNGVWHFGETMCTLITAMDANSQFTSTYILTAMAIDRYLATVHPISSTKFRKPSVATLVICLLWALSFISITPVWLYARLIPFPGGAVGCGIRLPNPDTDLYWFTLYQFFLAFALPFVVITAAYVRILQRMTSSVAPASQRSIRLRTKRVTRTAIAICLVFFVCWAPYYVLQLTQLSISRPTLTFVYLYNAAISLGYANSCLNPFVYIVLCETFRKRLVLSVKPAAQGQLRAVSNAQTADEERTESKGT

[4] = Metabolic stability in human liver microsomes assessed as compound remaining at 3 uM measured after 10 min; format: ADME; conditions: read-out: Stability
Procedure, shortened: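 Test compound at 3.0 µM incubated with liver microsomes for 10 minutes; read-out is percent of parent remaining.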

Sequence of Cytochrome P450 2D6 (P10635 whole entry): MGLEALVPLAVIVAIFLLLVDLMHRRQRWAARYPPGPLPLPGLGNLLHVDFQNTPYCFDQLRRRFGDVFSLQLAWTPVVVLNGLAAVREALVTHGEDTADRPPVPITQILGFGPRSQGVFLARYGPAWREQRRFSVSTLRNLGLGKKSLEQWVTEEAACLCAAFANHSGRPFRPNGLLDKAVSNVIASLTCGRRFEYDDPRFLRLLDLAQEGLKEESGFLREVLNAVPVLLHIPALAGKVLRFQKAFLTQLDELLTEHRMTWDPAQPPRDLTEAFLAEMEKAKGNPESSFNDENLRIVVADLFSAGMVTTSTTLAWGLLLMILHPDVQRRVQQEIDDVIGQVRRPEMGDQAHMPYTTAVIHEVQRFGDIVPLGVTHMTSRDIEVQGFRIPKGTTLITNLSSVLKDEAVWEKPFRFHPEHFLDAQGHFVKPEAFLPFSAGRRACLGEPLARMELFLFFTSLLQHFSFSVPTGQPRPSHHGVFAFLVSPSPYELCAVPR

INH (Cytochrome P450 2D6): > 40 µM | clearance [1]: 0.9 mL/min/kg | INH (Cytochrome P450 1A2): > 40 µM | INH (Cytochrome P450 2C19): > 40 µM | Vd [2]: 5.4 L/kg | INH (Cytochrome P450 2C9): > 40 µM | Kb [3]: 0.117 µM | remaining at 10 min, 3 µM [4]: 90%
SMILES: COc1cc(-n2cnc3cc(-c4ccc(Cl)cc4)sc3c2=O)ccc1OCC1(O)CC(F)(F)C1
Activity (Rattus norvegicus): 4.2%
